Experimental data as given in ChEMBL document CHEMBL2146385, “Synthesis and antiviral evaluation of bis(POM) prodrugs of (E)-[4'-phosphono-but-2'-en-1'-yl]purine nucleosides” (Eur J Med Chem, 2012).
Calls of active or inactive are those of the source. The rule behind the calls is not given here.

Key:
[1] = Cytotoxicity against CRFK cells after 3 days; type: cell-based, Felis catus; details: cat
Felid alphaherpesvirus 1 = assay: Antiviral activity against Feline herpesvirus infected in CRFK cells assessed as inhibition of virus-induced cytopathicity after 3 days; type: functional, organism-based; details: Felid alphaherpesvirus 1, CRFK, 72 h
Human alphaherpesvirus 1 [2] = assay: Antiviral activity against acyclovir-resistant thymidine kinase deficient HSV1 KOS infected in HEL assessed as inhibition of virus-induced cytopathicity after 3 days; type: functional, organism-based; details: Human alphaherpesvirus 1, KOS, 72 h
Vaccinia virus = assay: Antiviral activity against Vaccinia virus infected in HEL assessed as inhibition of virus-induced cytopathicity after 3 days; type: functional, organism-based; details: Orthopoxvirus vaccinia, 72 h
[3] = test system: Respiratory syncytial virus; assay: Antiviral activity against Respiratory syncytial virus infected in human HeLa assessed as inhibition of virus-induced cytopathicity after 3 days; type: functional, organism-based
Outline: (§1)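 Confluent cell monolayers infected with 100 CCID50 of virus in the presence of test compound at 100, 20,... μM. Cytopathicity was scored once it was complete in untreated infected controls.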

Punta Toro virus = assay: Antiviral activity against Punta Toro virus infected in african green monkey Vero assessed as inhibition of virus-induced cytopathicity after 3 days; type: functional, organism-based; outline: as §1
CCRF-CEM = assay: Cytotoxicity against human CEM cells; type: cell-based
[4] = test system: Human immunodeficiency virus 2; assay: Antiviral activity against HIV2 ROD infected in human CEM cells assessed as inhibition of virus-induced giant cell formation after 4 days; type: functional, organism-based; details: Human immunodeficiency virus 2, ISOLATE ROD, CCRF-CEM, 96 h
Outline: (§2)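 Human CEM cells (~3×10^5 cells/cm3) were infected with 100 CCID50 of HIV-1(IIIB) or HIV-2(ROD) per ml and seeded into wells containing compound dilutions. After 4 days at 37 °C, giant cell formation was examined microscopically.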

Human alphaherpesvirus 2 = assay: Antiviral activity against HSV2 G infected in HEL assessed as inhibition of virus-induced cytopathicity after 3 days; type: functional, organism-based; details: Human alphaherpesvirus 2, strain G, 72 h; outline: as §1
Sindbis virus = assay: Antiviral activity against Sindbis virus infected in african green monkey Vero assessed as inhibition of virus-induced cytopathicity after 3 days; type: functional, organism-based; outline: as §1
[5] = test system: Mammalian orthoreovirus 1; assay: Antiviral activity against Reovirus-1 infected in african green monkey Vero assessed as inhibition of virus-induced cytopathicity after 3 days; type: functional, organism-based; outline: as §1
Influenza A virus [6] = assay: Antiviral activity against Influenza A virus H1N1 infected in MDCK assessed as inhibition of virus-induced cytopathicity after 3 days; type: functional, organism-based
Human alphaherpesvirus 3 [7] = assay: Antiviral activity against thymidine kinase-deficient VZV 07/1 infected in human HEL cells assessed as reduction of virus-induced cytopathogenicity after 3 days; type: functional, organism-based; details: Human alphaherpesvirus 3, 07/1, HEL, 72 h
[8] = Cytotoxicity against HEL assessed as minimum compound concentration causes microscopically detectable alteration of cell morphology after 3 days; type: cell-based; details: human, HEL cells
[9] = test system: Human immunodeficiency virus 1; assay: Antiviral activity against HIV1 3B infected in human CEM cells assessed as inhibition of virus-induced giant cell formation after 4 days; type: functional, organism-based; details: Human immunodeficiency virus 1, 3B, CCRF-CEM, 96 h; outline: as §2
Influenza A virus [10] = assay: Antiviral activity against Influenza A virus H3N2 infected in MDCK assessed as inhibition of virus-induced cytopathicity after 3 days; type: functional, organism-based
[11] = Cytotoxicity against HEL after 3 days; type: cell-based; details: human, HEL cells
Outline: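 HEL cells were seeded at 5×10^3 cells/well and allowed to grow for 24 h, then given medium with varying compound concentrations. After 3 days at 37 °C, cells were counted with a Coulter counter.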

Influenza B virus = assay: Antiviral activity against Influenza B virus infected in MDCK assessed as inhibition of virus-induced cytopathicity after 3 days; type: functional, organism-based
HeLa = assay: Cytotoxicity against human HeLa cells; type: cell-based
[12] = Selectivity index, ratio of CC50 for human CEM cells to EC50 for HIV2 ROD; type: toxicity, cell-based, CCRF-CEM; details: read-out: Ratio CC50/EC50
Coxsackievirus B4 = assay: Antiviral activity against Coxsackievirus B4 infected in human HeLa assessed as inhibition of virus-induced cytopathicity after 3 days; type: functional, organism-based; outline: as §1
[13] = test system: Vesicular stomatitis virus; assay: Antiviral activity against Vesicular stomatitis virus infected in MDCK assessed as inhibition of virus-induced cytopathicity after 3 days; type: functional, organism-based
Human alphaherpesvirus 3 [14] = assay: Antiviral activity against VZV OKA expressing thymidine kinase infected in HEL cells assessed as inhibition of virus-induced cytopathogenicity after 3 days; type: functional, cell-based; details: Human alphaherpesvirus 3, strain Oka vaccine, 72 h
[15] = test system: Vesicular stomatitis virus; assay: Antiviral activity against Vesicular stomatitis virus infected in human HeLa assessed as inhibition of virus-induced cytopathicity after 3 days; type: functional, organism-based
Human respirovirus 3 = assay: Antiviral activity against Parainfluenza-3 virus infected in african green monkey Vero assessed as inhibition of virus-induced cytopathicity after 3 days; type: functional, organism-based; outline: as §1
Human alphaherpesvirus 1 [16] = assay: Antiviral activity against HSV1 KOS infected in HEL assessed as inhibition of virus-induced cytopathicity after 3 days; type: functional, organism-based; details: Human alphaherpesvirus 1, KOS, 72 h
L1210 = assay: Cytotoxicity against mouse L1210 cells; type: cell-based

## Nc1nc2c(ncn2COC(CO)CO)c(=O)[nH]1 [GANCICLOVIR]
[1]
  CC50 at 72 h: > 100 µM
Felid alphaherpesvirus 1
  EC50: 1.2 µM

## COc1nc(N)nc2c1ncn2C/C=C/CP(=O)(OCOC(=O)C(C)(C)C)OCOC(=O)C(C)(C)C
Human alphaherpesvirus 1 [2]
  EC50: 7.5 µM
Vaccinia virus
  EC50: 16 µM
[3]
  Activity: inactive
Punta Toro virus
  Activity: inactive
CCRF-CEM
  IC50: 8 µM
[4]
  EC50: 0.28 µM
Human alphaherpesvirus 2
  EC50: 6.5 µM
Sindbis virus
  Activity: inactive
[5]
  Activity: inactive
Influenza A virus [6]
  Activity: inactive
Human alphaherpesvirus 3 [7]
  EC50: 0.5 µM
[8]
  MCC at 72 h: > 100 µM
[9]
  EC50: > 0.4 µM
Influenza A virus [10]
  Activity: inactive
[11]
  CC50 at 72 h: 1.6 µM
Influenza B virus
  Activity: inactive
HeLa
  IC50: 37 µM
[12]
  selectivity ratio: 28.5
Coxsackievirus B4
  Activity: inactive
[13]
  Activity: inactive
Human alphaherpesvirus 3 [14]
  EC50: 0.1 µM
[15]
  Activity: inactive
Human respirovirus 3
  Activity: inactive
Human alphaherpesvirus 1 [16]
  EC50: 6 µM
L1210
  IC50: 37 µM

## CC(C)(C)C(=O)OCOP(=O)(C/C=C/Cn1cnc2c(=O)[nH]c(N)nc21)OCOC(=O)C(C)(C)C
Human alphaherpesvirus 1 [2]
  EC50: 5.8 µM
[1]
  CC50 at 72 h: > 100 µM
Vaccinia virus
  EC50: 100 µM
[3]
  Activity: inactive
Punta Toro virus
  Activity: inactive
Human alphaherpesvirus 2
  EC50: 7.8 µM
Sindbis virus
  Activity: inactive
[5]
  Activity: inactive
Influenza A virus [6]
  Activity: inactive
Human alphaherpesvirus 3 [7]
  EC50: 0.8 µM
[8]
  MCC at 72 h: > 100 µM
Influenza A virus [10]
  Activity: inactive
[11]
  CC50 at 72 h: 4.1 µM
Influenza B virus
  Activity: inactive
Coxsackievirus B4
  Activity: inactive
Felid alphaherpesvirus 1
  EC50: 11 µM
[13]
  Activity: inactive
Human alphaherpesvirus 3 [14]
  EC50: 1.05 µM
[15]
  Activity: inactive
Human respirovirus 3
  Activity: inactive
Human alphaherpesvirus 1 [16]
  EC50: 3.9 µM

## CC(C)(C)C(=O)OCOP(=O)(C/C=C/Cn1cnc2c(N)nc(N)nc21)OCOC(=O)C(C)(C)C
Human alphaherpesvirus 1 [2]
  EC50: 20 µM
Vaccinia virus
  EC50: > 20 µM
[3]
  Activity: inactive
Punta Toro virus
  Activity: inactive
CCRF-CEM
  IC50: 46 µM
[4]
  EC50: 6.3 µM
Human alphaherpesvirus 2
  EC50: 20 µM
Sindbis virus
  Activity: inactive
[5]
  Activity: inactive
Influenza A virus [6]
  Activity: inactive
Human alphaherpesvirus 3 [7]
  EC50: 12 µM
[8]
  MCC at 72 h: > 100 µM
[9]
  EC50: 6.6 µM
Influenza A virus [10]
  Activity: inactive
[11]
  CC50 at 72 h: 36 µM
Influenza B virus
  Activity: inactive
HeLa
  IC50: 128 µM
[12]
  selectivity ratio: 7.3
Coxsackievirus B4
  Activity: inactive
[13]
  Activity: inactive
Human alphaherpesvirus 3 [14]
  EC50: 6.8 µM
[15]
  Activity: inactive
Human respirovirus 3
  Activity: inactive
Human alphaherpesvirus 1 [16]
  EC50: 20 µM
L1210
  IC50: 128 µM

## CC(C)(C)C(=O)OCOP(=O)(C/C=C/Cn1cnc2c(NC3CCCCC3)ncnc21)OCOC(=O)C(C)(C)C
Human alphaherpesvirus 1 [2]
  EC50: > 100 µM
Vaccinia virus
  EC50: > 100 µM
[3]
  Activity: inactive
Punta Toro virus
  Activity: inactive
Human alphaherpesvirus 2
  EC50: > 100 µM
Sindbis virus
  Activity: inactive
[5]
  Activity: inactive
Influenza A virus [6]
  Activity: inactive
Human alphaherpesvirus 3 [7]
  EC50: > 20 µM
[8]
  MCC at 72 h: 100 µM
Influenza A virus [10]
  Activity: inactive
[11]
  CC50 at 72 h: 11.4 µM
Influenza B virus
  Activity: inactive
Coxsackievirus B4
  Activity: inactive
[13]
  Activity: inactive
Human alphaherpesvirus 3 [14]
  EC50: 20 µM
[15]
  Activity: inactive
Human respirovirus 3
  Activity: inactive
Human alphaherpesvirus 1 [16]
  EC50: > 100 µM

## CCCCNc1nc(N)nc2c1ncn2C/C=C/CP(=O)(OCOC(=O)C(C)(C)C)OCOC(=O)C(C)(C)C
Human alphaherpesvirus 1 [2]
  EC50: > 100 µM
Vaccinia virus
  EC50: > 100 µM
[3]
  Activity: inactive
Punta Toro virus
  Activity: inactive
Human alphaherpesvirus 2
  EC50: > 100 µM
Sindbis virus
  Activity: inactive
[5]
  Activity: inactive
Influenza A virus [6]
  Activity: inactive
Human alphaherpesvirus 3 [7]
  EC50: 43.6 µM
[8]
  MCC at 72 h: > 100 µM
Influenza A virus [10]
  Activity: inactive
[11]
  CC50 at 72 h: 60 µM
Influenza B virus
  Activity: inactive
Coxsackievirus B4
  Activity: inactive
[13]
  Activity: inactive
Human alphaherpesvirus 3 [14]
  EC50: 32.4 µM
[15]
  Activity: inactive
Human respirovirus 3
  Activity: inactive
Human alphaherpesvirus 1 [16]
  EC50: > 100 µM
